# From ChEMBL document CHEMBL1132573, “Novel antitumor 2-cyanoaziridine-1-carboxamides” (J Med Chem, 1999)
# Tests used:
# [1] = Number of colony forming cells of human melanoma tumor showing sensitivity among the 5 colony forming cells tested in vitro at compound concentration of 0.2 uM; type: functional
# Method in brief: (§1)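 Fresh human tumor specimens from patients at the Arizona Cancer Center, run in the human tumor cloning (colony-forming) assay by a standard protocol. Read-out was [3H]thymine uptake by tumor-colony-forming cells.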
# [2] = system: RPMI-8226; test: Inhibition of cell growth in drug sensitive 8226 myeloma cell line; type: functional, cell-based; settings: Homo sapiens
# [3] = Number of colony forming cells of human myeloma tumor showing sensitivity among the 2 colony forming cells tested in vitro at compound concentration of 0.2 uM; type: functional; method in brief: as §1
# [4] = system: L1210; test: Inhibition of cell growth in drug sensitive L1210 leukemia cell line determined by MTT assay; type: functional, cell-based; settings: Mus musculus
# [5] = system: Breast carcinoma cell; test: Number of colony forming cells of human breast tumor showing sensitivity among the 4 colony forming cells tested in vitro at compound concentration of 20 uM; type: functional; method in brief: as §1
# [6] = system: Breast carcinoma cell; test: Number of colony forming cells of human breast tumor showing sensitivity among the 4 colony forming cells tested in vitro at compound concentration of 0.2 uM; type: functional; method in brief: as §1
# [7] = Number of colony forming cells of human stomach tumor showing sensitivity among the 1 colony forming cells tested in vitro at compound concentration of 0.2 uM; type: functional
# Method in brief: (§2)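 Fresh human tumor specimens, obtained from patients at the Arizona Cancer Center, were tested as tumor-colony-forming cells in the human tumor cloning assay. Sensitivity was scored as a 50% or greater decrease in […] uptake by treated colony-forming cells relative to untreated control colony-forming cells. The value is the count of sensitive specimens among those tested.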
# [8] = system: OVCAR-3; test: Inhibition of cell growth in (OVCAR-3) ovarian cell line; type: functional, cell-based; settings: Homo sapiens
# [9] = Number of colony forming cells of human ovary tumor showing sensitivity among the 11 colony forming cells tested in vitro at compound concentration of 2.0 uM; type: functional, Female gonad; method in brief: as §1
# [10] = system: L1210; test: Inhibition of cell growth in (L1210 leukemia) MDR cells determined by MTT assay; type: functional, cell-based; settings: Mus musculus
# [11] = Number of colony forming cells of human gynecologic tumor showing sensitivity among the 4 colony forming cells tested in vitro at compound concentration of 2.0 uM; type: functional; method in brief: as §1
# [12] = Number of colony forming cells of human melanoma tumor showing sensitivity among the 10 colony forming cells tested in vitro at compound concentration of 2.0 uM; type: functional; method in brief: as §1
# [13] = Number of colony forming cells of human lung tumor showing sensitivity among the 2 colony forming cells tested in vitro at compound concentration of 2.0 uM; type: functional; method in brief: as §1
# [14] = Number of colony forming cells of human stomach tumor showing sensitivity among the 1 colony forming cells tested in vitro at compound concentration of 20 uM; type: functional; method in brief: as §2
# [15] = Number of colony forming cells of human gynecologic tumor showing sensitivity among the 4 colony forming cells tested in vitro at compound concentration of 0.2 uM; type: functional; method in brief: as §1
# [16] = system: A549; test: Inhibition of cell growth in (A-549) lung cell line; type: functional, cell-based; settings: Homo sapiens
# [17] = Number of colony forming cells of human lung tumor showing sensitivity among the 2 colony forming cells tested in vitro at compound concentration of 20 uM; type: functional; method in brief: as §1
# [18] = system: A-375; test: Inhibition of cell growth in (A375) melan cell line; type: functional, cell-based; settings: Homo sapiens
# [19] = Number of colony forming cells of human sarcoma tumor showing sensitivity among the 8 colony forming cells tested in vitro at compound concentration of 20 uM; type: functional; method in brief: as §2
# [20] = Number of colony forming cells of human myeloma tumor showing sensitivity among the 2 colony forming cells tested in vitro at compound concentration of 2.0 uM; type: functional; method in brief: as §1
# [21] = Number of colony forming cells of human melanoma tumor showing sensitivity among the 10 colony forming cells tested in vitro at compound concentration of 20 uM; type: functional; method in brief: as §1
# [22] = Number of colony forming cells of human ovary tumor showing sensitivity among the 10 colony forming cells tested in vitro at compound concentration of 20 uM; type: functional, Female gonad; method in brief: as §1
# [23] = Number of colony forming cells of human lung tumor showing sensitivity among the 2 colony forming cells tested in vitro at compound concentration of 0.2 uM; type: functional; method in brief: as §1
# [24] = system: Breast carcinoma cell; test: Number of colony forming cells of human breast tumor showing sensitivity among the 4 colony forming cells tested in vitro at compound concentration of 2.0 uM; type: functional; method in brief: as §1
# [25] = Number of colony forming cells of human gynecologic tumor showing sensitivity among the 4 colony forming cells tested in vitro at compound concentration of 20 uM; type: functional; method in brief: as §1
# [26] = system: RPMI-8226; test: Inhibition of cell growth in drug resistant 8226 myeloma cell line; type: functional, cell-based; settings: Homo sapiens
# [27] = system: MCF7; test: Inhibition of cell growth in (MCF7 breast) dox cell line; type: functional, cell-based; settings: Homo sapiens
# [28] = Number of colony forming cells of human stomach tumor showing sensitivity among the 1 colony forming cells tested in vitro at compound concentration of 2.0 uM; type: functional; method in brief: as §2
# [29] = Number of colony forming cells of human sarcoma tumor showing sensitivity among the 8 colony forming cells tested in vitro at compound concentration of 2.0 uM; type: functional; method in brief: as §2
# [30] = Number of colony forming cells of human ovary tumor showing sensitivity among the 10 colony forming cells tested in vitro at compound concentration of 0.2 uM; type: functional, Female gonad; method in brief: as §1
# [31] = system: MCF7; test: Inhibition of cell growth in (MCF7 breast) mitox cell line; type: functional, cell-based; settings: Homo sapiens
# [32] = system: WiDr; test: Inhibition of cell growth in drug sensitive WiDr colon cell line; type: functional, cell-based; settings: Homo sapiens
# [33] = Number of colony forming cells of human myeloma tumor showing sensitivity among the 2 colony forming cells tested in vitro at compound concentration of 20 uM; type: functional; method in brief: as §1
# [34] = system: WiDr; test: Inhibition of cell growth in drug resistant WiDr colon cell line; type: functional, cell-based; settings: Homo sapiens
# [35] = system: MCF7; test: Inhibition of cell growth in drug sensitive MCF-7 breast cell line; type: functional, cell-based; settings: Homo sapiens
# [36] = Number of colony forming cells of human sarcoma tumor showing sensitivity among the 2 colony forming cells tested in vitro at compound concentration of 0.2 uM; type: functional; method in brief: as §2
# [37] = Number of colony forming cells of human gynecologic tumor showing sensitivity among the 4 colony forming cells tested in vitro at compound concentration of 0.1 uM; type: functional; method in brief: as §1
# [38] = Number of colony forming cells of human ovary tumor showing sensitivity among the 12 colony forming cells tested in vitro at compound concentration of 0.1 uM; type: functional, Female gonad; method in brief: as §1
# [39] = Number of colony forming cells of human gynecologic tumor showing sensitivity among the 4 colony forming cells tested in vitro at compound concentration of 1.0 uM; type: functional; method in brief: as §1
# [40] = Number of colony forming cells of human stomach tumor showing sensitivity among the 1 colony forming cells tested in vitro at compound concentration of 0.1 uM; type: functional; method in brief: as §2
# [41] = system: Breast carcinoma cell; test: Number of colony forming cells of human breast tumor showing sensitivity among the 4 colony forming cells tested in vitro at compound concentration of 10 uM; type: functional; method in brief: as §1
# [42] = Number of colony forming cells of human lung tumor showing sensitivity among the 2 colony forming cells tested in vitro at compound concentration of 0.1 uM; type: functional; method in brief: as §1
# [43] = system: Breast carcinoma cell; test: Number of colony forming cells of human breast tumor showing sensitivity among the 4 colony forming cells tested in vitro at compound concentration of 1.0 uM; type: functional; method in brief: as §1
# [44] = Number of colony forming cells of human sarcoma tumor showing sensitivity among the 2 colony forming cells tested in vitro at compound concentration of 0.1 uM; type: functional; method in brief: as §2
# [45] = system: Breast carcinoma cell; test: Number of colony forming cells of human breast tumor showing sensitivity among the 4 colony forming cells tested in vitro at compound concentration of 0.1 uM; type: functional; method in brief: as §1
# [46] = Number of colony forming cells of human melanoma tumor showing sensitivity among the 10 colony forming cells tested in vitro at compound concentration of 10 uM; type: functional; method in brief: as §1
# [47] = Number of colony forming cells of human myeloma tumor showing sensitivity among the 3 colony forming cells tested in vitro at compound concentration of 10 uM; type: functional; method in brief: as §1
# [48] = Number of colony forming cells of human myeloma tumor showing sensitivity among the 3 colony forming cells tested in vitro at compound concentration of 0.1 uM; type: functional; method in brief: as §1
# [49] = Number of colony forming cells of human sarcoma tumor showing sensitivity among the 8 colony forming cells tested in vitro at compound concentration of 1.0 uM; type: functional; method in brief: as §2
# [50] = Number of colony forming cells of human lung tumor showing sensitivity among the 2 colony forming cells tested in vitro at compound concentration of 10 uM; type: functional; method in brief: as §1
# [51] = Number of colony forming cells of human stomach tumor showing sensitivity among the 1 colony forming cells tested in vitro at compound concentration of 10 uM; type: functional; method in brief: as §2
# [52] = Number of colony forming cells of human ovary tumor showing sensitivity among the 12 colony forming cells tested in vitro at compound concentration of 10 uM; type: functional, Female gonad; method in brief: as §1
# [53] = Number of colony forming cells of human ovary tumor showing sensitivity among the 11 colony forming cells tested in vitro at compound concentration of 1.0 uM; type: functional, Female gonad; method in brief: as §1
# [54] = Number of colony forming cells of human stomach tumor showing sensitivity among the 1 colony forming cells tested in vitro at compound concentration of 1.0 uM; type: functional; method in brief: as §2
# [55] = Number of colony forming cells of human lung tumor showing sensitivity among the 2 colony forming cells tested in vitro at compound concentration of 1.0 uM; type: functional; method in brief: as §1
# [56] = Number of colony forming cells of human melanoma tumor showing sensitivity among the 10 colony forming cells tested in vitro at compound concentration of 1.0 uM; type: functional; method in brief: as §1
# [57] = Number of colony forming cells of human melanoma tumor showing sensitivity among the 5 colony forming cells tested in vitro at compound concentration of 0.1 uM; type: functional; method in brief: as §1
# [58] = Number of colony forming cells of human sarcoma tumor showing sensitivity among the 8 colony forming cells tested in vitro at compound concentration of 10 uM; type: functional; method in brief: as §2
# [59] = Number of colony forming cells of human gynecologic tumor showing sensitivity among the 4 colony forming cells tested in vitro at compound concentration of 10 uM; type: functional; method in brief: as §1
# [60] = Number of colony forming cells of human myeloma tumor showing sensitivity among the 3 colony forming cells tested in vitro at compound concentration of 1.0 uM; type: functional; method in brief: as §1
# [61] = system: L1210; test: Cytotoxicity was measured as 50% inhibition of cell growth in drug sensitive L1210 leukemia cell line and is determined by MTT assay; type: functional, cell-based, Homo sapiens; settings: Mus musculus
# [62] = system: MCF7; test: Cytotoxicity was measured as 50% inhibition of cell growth in drug sensitive MCF-7 breast cell line; type: functional, cell-based, Mus musculus; settings: Homo sapiens
compound,measurement,setting,value
N#CC1CN1C(=O)Nc1ccccc1 (stereo not drawn),Sensitivity,[1],3
same,IC50,[2],5.3 µM
same,Sensitivity,[3],2
same,IC50,[4],1.2 µM
same,Sensitivity,[5],3
same,Sensitivity,[6],2
same,Sensitivity,[7],1
same,IC50,[8],6.8 µM
same,Sensitivity,[9],10
same,IC50,[10],11 µM
same,Sensitivity,[11],2
same,Sensitivity,[12],8
same,Sensitivity,[13],1
same,Sensitivity,[14],1
same,Sensitivity,[15],0
same,IC50,[16],9 µM
same,Sensitivity,[17],2
same,IC50,[18],11 µM
same,Sensitivity,[19],5
same,Sensitivity,[20],2
same,Sensitivity,[21],10
same,Sensitivity,[22],10
same,Sensitivity,[23],0
same,Sensitivity,[24],2
same,Sensitivity,[25],3
same,IC50,[26],8 µM
same,IC50,[27],2.6 µM
same,Sensitivity,[28],1
same,Sensitivity,[29],4
same,Sensitivity,[30],3
same,IC50,[31],4.3 µM
same,IC50,[32],5 µM
same,Sensitivity,[33],2
same,IC50,[34],12 µM
same,IC50,[35],2.9 µM
same,Sensitivity,[36],2
N=C1NC(=O)N2CC12 (stereo not drawn) [IMEXON],Sensitivity,[37],0
same,IC50,[2],17 µM
same,Sensitivity,[38],4
same,Sensitivity,[39],0
same,Sensitivity,[40],0
same,Sensitivity,[41],3
same,Sensitivity,[42],0
same,Sensitivity,[43],2
same,Sensitivity,[44],0
same,Sensitivity,[45],0
same,Sensitivity,[46],8
same,IC50,[16],> 72 µM
same,Sensitivity,[47],3
same,Sensitivity,[48],3
same,Sensitivity,[49],2
same,Sensitivity,[50],2
same,Sensitivity,[51],1
same,Sensitivity,[52],8
same,IC50,[27],> 18 µM
same,Sensitivity,[53],3
same,Sensitivity,[54],0
same,Sensitivity,[55],0
same,Sensitivity,[56],4
same,Sensitivity,[57],3
same,IC50,[31],> 18 µM
same,IC50,[32],> 72 µM
same,Sensitivity,[58],5
same,Sensitivity,[59],1
same,Sensitivity,[60],3
same,IC50,[34],> 72 µM
same,IC50,[35],> 18 µM
CCOC(=O)CNC(=O)N1CC1C#N (stereo not drawn),IC50,[2],25 µM
same,IC50,[10],13 µM
same,IC50,[16],24 µM
same,IC50,[18],51 µM
same,IC50,[61],13 µM
same,IC50,[26],30 µM
same,IC50,[27],17 µM
same,IC50,[31],11 µM
same,IC50,[32],31 µM
same,IC50,[62],15 µM
same,IC50,[34],33 µM
